Experimental data from different studies.
Each line is one published result; the experiments were not run side by side.
Target: Mitogen-activated protein kinase kinase kinase 5 (MAP3K5, Homo sapiens, UniProt Q99683)
Sequence (Q99683 1-1374, as in one of the studies): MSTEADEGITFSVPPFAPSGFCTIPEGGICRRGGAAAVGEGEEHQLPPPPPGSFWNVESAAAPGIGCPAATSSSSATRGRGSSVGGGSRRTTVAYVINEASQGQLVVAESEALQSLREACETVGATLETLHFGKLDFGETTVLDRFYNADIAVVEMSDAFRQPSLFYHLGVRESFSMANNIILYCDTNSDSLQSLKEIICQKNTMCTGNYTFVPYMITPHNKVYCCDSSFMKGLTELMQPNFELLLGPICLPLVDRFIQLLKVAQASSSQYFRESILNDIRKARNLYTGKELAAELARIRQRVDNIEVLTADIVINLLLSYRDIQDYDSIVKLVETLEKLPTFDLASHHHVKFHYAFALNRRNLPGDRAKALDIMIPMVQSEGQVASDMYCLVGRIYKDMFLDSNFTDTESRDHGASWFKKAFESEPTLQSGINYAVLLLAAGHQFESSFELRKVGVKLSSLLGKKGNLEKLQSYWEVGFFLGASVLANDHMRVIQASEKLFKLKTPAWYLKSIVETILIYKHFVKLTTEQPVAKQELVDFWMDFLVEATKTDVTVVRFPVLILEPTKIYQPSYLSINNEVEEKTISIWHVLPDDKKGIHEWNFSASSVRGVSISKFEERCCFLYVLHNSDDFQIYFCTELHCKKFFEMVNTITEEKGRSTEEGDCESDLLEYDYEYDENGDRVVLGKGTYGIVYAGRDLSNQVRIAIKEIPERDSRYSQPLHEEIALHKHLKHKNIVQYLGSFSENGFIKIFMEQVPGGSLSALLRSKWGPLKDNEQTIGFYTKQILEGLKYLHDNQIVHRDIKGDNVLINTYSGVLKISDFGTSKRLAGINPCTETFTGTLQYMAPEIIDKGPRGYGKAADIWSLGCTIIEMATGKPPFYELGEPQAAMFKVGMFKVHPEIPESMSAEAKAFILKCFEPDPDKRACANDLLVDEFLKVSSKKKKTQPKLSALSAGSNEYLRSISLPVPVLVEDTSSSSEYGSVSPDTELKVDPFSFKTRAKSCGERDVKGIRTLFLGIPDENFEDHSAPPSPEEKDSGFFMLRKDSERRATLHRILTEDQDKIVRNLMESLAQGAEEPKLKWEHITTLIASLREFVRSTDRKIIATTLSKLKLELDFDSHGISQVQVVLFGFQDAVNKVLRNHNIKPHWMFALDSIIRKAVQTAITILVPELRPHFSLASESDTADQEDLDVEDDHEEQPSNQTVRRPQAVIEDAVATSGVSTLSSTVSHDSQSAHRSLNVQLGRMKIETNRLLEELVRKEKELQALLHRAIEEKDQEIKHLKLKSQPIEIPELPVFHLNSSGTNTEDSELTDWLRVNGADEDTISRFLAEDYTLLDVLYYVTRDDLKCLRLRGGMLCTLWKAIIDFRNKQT

SMILES	effect on	action	method	concentration	quantity	result
COc1ccc2oc(-c3ccc4nc(N)oc4c3)c/c(=N\c3ccccc3NC(=O)CCN)c2c1	binding	–	–	1 µM	remaining binding	100%
CO[C@@H]1[C@H](N(C)C(=O)c2ccccc2)C[C@H]2O[C@]1(C)n1c3ccccc3c3c4c(c5c6ccccc6n2c5c31)C(=O)NC4	enzyme activity	inhibitor	–	1 µM	inhibition	0%
Cc1cc(O)c(-c2ccc([C@@H](C)CN(C)C)cc2)c2c1[nH]c(=O)c1sccc12	enzyme activity	inhibitor	–	0.1 µM	inhibition	-7.51%
C#Cc1cc(-c2cc(Nc3nc(N[C@@H](C)c4ccc(F)cn4)ncc3Cl)n[nH]2)ccc1C=O	enzyme activity	inhibitor	–	0.2 µM	inhibition	4.04%
Cc1ccc(NC(=O)c2ccnc(C(F)(F)F)c2)cc1-c1cc(OCCO)nc(N2CCOCC2)c1	binding	–	–	1 µM	remaining binding	92%
C=CC(=O)N1CCC[C@@H](n2nc(-c3ccc(Oc4ccccc4)cc3)c3c(N)ncnc32)C1	enzyme activity	inhibitor	–	1 µM	inhibition	10%
CCCCC(=O)Nc1ccc(-c2ccc3ncn(CCC)c(=O)c3c2)cn1	binding	–	competition with immobilised ligand	0.5 µM	remaining binding	91%
CN1CCN(C(=O)c2ccc(NC(=O)Nc3ccc(N(C)c4ccnc(Nc5ccc(CS(C)(=O)=O)cc5)n4)cc3)cc2)CC1	binding	–	–	1 µM	remaining binding	100%
